Data on five compounds can be found in PMC9662183 (Journal of medicinal chemistry, 2022).

Data set [1] is described as follows: Brain and plasma distribution study in CD-1 mice. In kind it is in vivo, mouse. As to conditions: CD1 mice.
A further data set deals with brain GSH. Briefly: Quantitation of GSH in brain of i.c.v. Aβ-injected mice. The format is in vivo, mouse. As to conditions: 250 mg/kg oral.
The test system of data set [2] is glyoxalase enzyme pathway (AGE content). Description: Brain advanced glycation endproducts. As to conditions: i.c.v. Aβ-injected mice, 250 mg/kg oral. In kind it is in vivo, mouse.
Data set [3] relates to i.c.v. Aβ1–42-injected C57BL/6 mice. Briefly: Spontaneous alternation T-maze in i.c.v. Aβ1–42-injected mice. The format is in vivo, mouse. To be noted: for T-maze alternation rate: mouse, in vivo, po, 250 mg/kg.
The nature of data set [4]: Conversion of prodrugs into ψ-GSH in brain homogenate. The format is in vitro ADME, mouse. As to conditions: freshly prepared brain homogenates containing proteinase inhibitors.
For a further data set, the system named is GFAP and Iba1 staining. The format is in vivo, mouse. To be noted: i.c.v. Aβ-injected mice, 250 mg/kg oral.
Data set [5] is described as follows: Conversion of prodrugs into ψ-GSH in liver homogenate. To be noted: liver homogenates. The format is in vitro ADME, mouse.
A short description of data set [6]: Stability in simulated gastric fluid. The format is in vitro ADME. The method in brief:
(§1)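 Test compound at 1 μM final was incubated at 37 °C in CD-1 mouse plasma, or in simulated gastric or intestinal fluid made per the USP National Formulary. Samples were taken at 0, 5, 15, 30, 60, 120 and 240 min and quenched with 3 volumes of acetonitrile/1% formic acid, then centrifuged. Prodrug and released parent were measured by HPLC-UV (Fmoc-Cl derivatization, 254 nm) and/or LC-MS/MS (MRM), and t1/2 was calculated.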

Data set [7] is described as follows: Stability in mouse brain homogenate. The format is in vitro ADME. As to conditions: 1 μM, 37 °C.
Data set [8] can be described thus: Stability in mouse liver homogenate. In kind it is in vitro ADME. As to conditions: for Half-life, tissue homogenate liver: mouse liver homogenate, 1 μM, 37 °C.
The nature of data set [9]: Stability in simulated intestinal fluid. To be noted: SIF, 1 μM, 37 °C. In kind it is in vitro ADME. The method in brief:
as §1

A short description of data set [10]: Stability in mouse plasma. The format is in vitro ADME. To be noted: mouse plasma (CD-1), 1 μM, 37 °C. The method in brief:
as §1

The test system of data set [11] is glyoxalase pathway (D-lactate). Description: Brain D-lactate measurement. In kind it is in vivo, mouse. To be noted: wild type C57BL/6 mice, 500 mg/kg oral, multiple time points.

Entries after “also recorded” stand apart in the source; their conditions may differ.

As to `Cl.N[C@@H](CNC(=O)N[C@@H](CS)C(=O)NCC(=O)OC1CCCC1)C(=O)OC1CCCC1` [prodrug 5, HCl.NH2-γ-L-Glz[-L-Cys(SH)-Gly-OcPe]-OcPe], the “plasma Cmax versus ψ-GSH” value in data set [1] (250 mg/kg oral, comparison ψ-GSH 500 mg/kg i.p.) is recorded as “increased Cmax”. In addition, the “brain levels of ψ-GSH after prodrug administration versus ψ-GSH treatment” value in [1] (prodrug 250 mg/kg oral vs ψ-GSH 500 mg/kg i.p.) is “lower than”. The “relative brain AUC” value in data set [1] (prodrug 250 mg/kg oral, 2-6 h) is recorded as 1.22 nmol·h/mg tissue. For the same compound, the “brain reduced GSH compared to the Aβ-only group” value in the data set on brain GSH was “significantly increased”. Also, the “brain total AGE content versus Aβ1–42 group” value in data set [2] was “significantly reduced”. For the same compound, in data set [3], the T-maze alternation rate entry is on record as “effective in improving the alternation behavior”. Further, the “conversion into / release of ψ-GSH in brain homogenate” value in data set [4] was “relatively higher and sustained release; also recorded: detected”. Also, the “Iba1 staining in dorsal hippocampus” value with GFAP and Iba1 staining is “significantly reduced”. Moreover, the “conversion into / release of ψ-GSH in liver homogenate” value in [5] is “relatively higher and sustained release; also recorded: detected”.

In general, half-life refers to the time in which the quantity being followed falls by half. A low value points to rapid decline. As for `CC(=O)SC[C@H](NC(=O)NC[C@H](N)C(=O)O)C(=O)NCC(=O)O` [prodrug 1, NH2-γ-L-Glz[-L-Cys(SAc)-Gly-OH]-OH], the half-life at 1 μM in data set [6] (simulated gastric fluid (SGF)) is around 24 h.

Take “N-Ethyloxycarbonyl-γ-L-Glz[-L-Cys(SCOOEt)-Gly-OH]-OH [prodrug 7]”: the “brain reduced GSH compared to the Aβ-only group” value with brain GSH is listed as “significantly increased”. Moreover, in data set [2], the “brain total AGE content versus Aβ1–42 group” value is reported as “significantly reduced”. Also, the T-maze alternation rate entry in data set [3] is on record as “effective in improving the alternation behavior”. For the same compound, the “T-maze repetitive arm entries” value in data set [3] (oral treatment, 250 mg/kg once a day, Aβ-only 3.22 ± 0.27) was found to be 1.00 ± 0.31. Also, in data set [7], the “Half-life, tissue homogenate brain” value turned out to be 9.79 h. Moreover, in [6] (SGF, 1 μM, 37 °C), the “Half-life, GI tract gastric phase” value is 17.96 h. Also, the “conversion into / release of ψ-GSH in brain homogenate” value in data set [4] is reported as “detected”. Also, the “Half-life, tissue homogenate liver” value in [8] was determined as 1.30 h. Besides, the “Half-life, GI tract intestinal phase” value in data set [9] is reported as 24.24 h. Further, the “Half-life, plasma” value in [10] came out at 113.6 h. In data set [11], the “brain D-lactate release” value is “immediate spike”. Besides, in the data set with GFAP and Iba1 staining, the “GFAP staining in dorsal hippocampus” value was “significant reduction”; the “Iba1 staining in dorsal hippocampus” value is on record as “significantly reduced”; the “astrocytic and microglial reactivity (GFAP, Iba1) in dentate gyrus” value is listed as “Mitigation”. For the same compound, the “conversion into / release of ψ-GSH in liver homogenate” value in data set [5] was “detected”.

As to “NH2-γ-L-Glz[-L-Thz-Gly-OH]-OH [prodrug 4]”, the “Half-life, tissue homogenate liver” value in data set [8] came to 115.5 h. For the same compound, the “Half-life, plasma” value in data set [10] came out at 30.64 h.

As for `CCOC(=O)SC[C@H](NC(=O)NC[C@H](N)C(=O)OC1CCCC1)C(=O)NCC(=O)OC1CCCC1` [prodrug 6, NH2-γ-L-Glz[-L-Cys(SCOOEt)-Gly-OcPe]-OcPe], the “conversion into / release of ψ-GSH in brain homogenate” value in data set [4] is “relatively higher and sustained release”. The “major metabolite in liver homogenate incubates” value in data set [8] (liver homogenate) is given as “thiocarbonate cleavage product”. Besides, the “conversion into / release of ψ-GSH in liver homogenate” value in data set [5] is “relatively higher and sustained release”.
